These results are taken from ChEMBL document CHEMBL1212834, “Pyrido[2,3-b]pyrazines, discovery of TRPV1 antagonists with reduced potential for the formation of reactive metabolites” (Bioorg Med Chem Lett, 2010).

Data set [1] concerns the target Transient receptor potential cation channel subfamily V member 1 (Homo sapiens, UniProt Q8NER1). The experiment in a line: Antagonist activity at human TRPV1 assessed as inhibition of capsaicin-induced receptor activation by FLIPR assay. It is filed as functional. Summed up: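 Human TRPV1 activated by capsaicin; inhibition read by FLIPR. IC50 is the mean of ≥3 experiments.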

Data set [2] in a line: AUC (0 to 24 hrs) in rhesus monkey at 1 mg/kg, po. It is filed as ADME, organism-based, Macaca mulatta. Also on record: time < 24 hr, dose 1 mg/kg, route oral. Particulars: plasma. Summed up: (§1)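 Oral PK at the dose in the line, given as a suspension in 0.5% methocel. […] Reported as mean ± error.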
The nature of data set [3]: Plasma concentration in rat complete Freund's adjuvant-induced inflammation model at 1 mg/kg, po QD for 3 consecutive days measured at 2 hrs post dose on day 1. On the set-up: dose 1 mg/kg, route oral. The class given is ADME, organism-based. A digest of the protocol: (§2)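 CFA (200 µL) injected intraplantar into left hind paw; next day rats dosed orally once daily for three consecutive days (1, 3 or 10 mg/kg, suspension in 0.5% methocel). Separate cohort: plasma sampled each day 2 h after dosing.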

In data set [4] the target is T1, Transient receptor potential cation channel subfamily V member 1 (Rattus norvegicus, UniProt O35433). The class given is functional, tissue-based, Sprague-Dawley, Dorsal root ganglion. The settings on record: read-out: IC50.
T1 sequence (O35433 whole entry): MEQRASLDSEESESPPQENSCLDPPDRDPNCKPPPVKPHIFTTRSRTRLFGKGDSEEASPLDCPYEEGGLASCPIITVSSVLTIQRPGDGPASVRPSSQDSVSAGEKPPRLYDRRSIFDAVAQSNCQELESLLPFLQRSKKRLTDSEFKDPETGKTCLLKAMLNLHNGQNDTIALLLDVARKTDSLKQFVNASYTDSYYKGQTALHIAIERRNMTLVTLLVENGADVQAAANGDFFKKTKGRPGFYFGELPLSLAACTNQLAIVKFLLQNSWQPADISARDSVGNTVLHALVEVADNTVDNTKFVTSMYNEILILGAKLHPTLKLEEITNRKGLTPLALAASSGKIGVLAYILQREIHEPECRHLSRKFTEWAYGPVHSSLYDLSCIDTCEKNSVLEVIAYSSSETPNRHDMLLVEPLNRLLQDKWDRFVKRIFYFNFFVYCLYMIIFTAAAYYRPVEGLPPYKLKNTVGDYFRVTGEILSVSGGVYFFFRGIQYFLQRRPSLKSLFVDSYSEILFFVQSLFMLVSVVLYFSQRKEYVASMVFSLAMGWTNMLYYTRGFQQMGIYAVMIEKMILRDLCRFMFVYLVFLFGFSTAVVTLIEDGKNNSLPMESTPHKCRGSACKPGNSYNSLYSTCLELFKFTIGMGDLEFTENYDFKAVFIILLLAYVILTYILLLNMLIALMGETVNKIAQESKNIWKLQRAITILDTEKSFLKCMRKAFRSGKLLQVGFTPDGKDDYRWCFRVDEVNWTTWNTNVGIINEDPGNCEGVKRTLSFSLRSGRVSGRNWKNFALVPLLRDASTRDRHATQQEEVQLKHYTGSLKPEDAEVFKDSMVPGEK
Data set [5] can be described thus: Metabolic stability in rat liver microsomes assessed as compound remaining after 10 min. The class given is ADME, Microsome. Particulars: read-out: Stability.
For data set [6], the system named is Rattus norvegicus. The experiment in a line: Plasma concentration in Sprague-Dawley rat carrageenan-induced thermal hyperalgesia model at 3 mg/kg, po. Also on record: dose 3 mg/kg, route oral. The class given is ADME, organism-based. Particulars: in vivo. A digest of the protocol: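 Rats given compound orally as a suspension in 0.5% methocel in the carrageenan-induced thermal hyperalgesia model. Plasma sampled immediately after the CITH experiment.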

The nature of data set [7]: Half life in rat at 1 mg/kg, iv. On the set-up: dose 1 mg/kg, route intravenous. Particulars: in vivo. It is filed as ADME, organism-based. Summed up: (§3)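 IV PK at 1 mg/kg, given as a solution in 3:1 PEG300:water. Plasma half-life, clearance and volume of distribution derived.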
A short description of data set [8]: Oral bioavailability in rat at 1 mg/kg. The class given is ADME, organism-based. Particulars: in vivo. Summed up:
(§4)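 Oral bioavailability from a 1 mg/kg po dose (suspension in 0.5% methocel), compared against a 1 mg/kg iv dose (solution in 3:1 PEG300:water).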

A short description of data set [9]: AUC (0 to 24 hrs) in rat at 1 mg/kg, po. It is filed as ADME, organism-based. Also on record: time < 24 hr, dose 1 mg/kg, route oral. The settings on record: plasma. A digest of the protocol: as §1
Data set [10] in a line: Clearance in dog at 1 mg/kg, iv. The class given is ADME, organism-based, Canis lupus familiaris. Also on record: dose 1 mg/kg, route intravenous. The settings on record: in vivo. A digest of the protocol:
as §3

Data set [11] is described as follows: Cmax in dog at 10 mg/kg, po. It is filed as ADME, organism-based, Canis lupus familiaris. On the set-up: dose 10 mg/kg, route oral. Particulars: in vivo. Summed up:
as §1

The nature of data set [12]: AUC (0 to 24 hrs) in dog at 10 mg/kg, po. The class given is ADME, organism-based, Canis lupus familiaris. On the set-up: time < 24 hr, dose 10 mg/kg, route oral. The settings on record: plasma. A digest of the protocol: as §1
Data set [13] in a line: Half life in rhesus monkey at 1 mg/kg, iv. The class given is ADME, organism-based, Macaca mulatta. On the set-up: dose 1 mg/kg, route intravenous. The settings on record: in vivo. A digest of the protocol: as §3
Data set [14] in a line: Clearance in rhesus monkey at 1 mg/kg, iv. The class given is ADME, organism-based, Macaca mulatta. Also on record: dose 1 mg/kg, route intravenous. The settings on record: in vivo. Summed up:
as §3

A short description of data set [15]: Volume of distribution in rhesus monkey at 1 mg/kg, iv. The class given is ADME, organism-based, Macaca mulatta. Also on record: dose 1 mg/kg, route intravenous. Particulars: in vivo. A digest of the protocol: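 Intravenous dose of 1 mg/kg given as a solution in 3:1 PEG300:water to rat, dog or rhesus monkey. Plasma PK parameters (T1/2, clearance, Vd) derived.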

Data set [16] is described as follows: Oral bioavailability in rhesus monkey at 1 mg/kg. The settings on record: in vivo. The class given is ADME, organism-based, Macaca mulatta. A digest of the protocol:
as §4

The target in data set [17] is T2, Amine oxidase [flavin-containing] A (Homo sapiens, UniProt P21397).
T2 sequence (P21397 whole entry): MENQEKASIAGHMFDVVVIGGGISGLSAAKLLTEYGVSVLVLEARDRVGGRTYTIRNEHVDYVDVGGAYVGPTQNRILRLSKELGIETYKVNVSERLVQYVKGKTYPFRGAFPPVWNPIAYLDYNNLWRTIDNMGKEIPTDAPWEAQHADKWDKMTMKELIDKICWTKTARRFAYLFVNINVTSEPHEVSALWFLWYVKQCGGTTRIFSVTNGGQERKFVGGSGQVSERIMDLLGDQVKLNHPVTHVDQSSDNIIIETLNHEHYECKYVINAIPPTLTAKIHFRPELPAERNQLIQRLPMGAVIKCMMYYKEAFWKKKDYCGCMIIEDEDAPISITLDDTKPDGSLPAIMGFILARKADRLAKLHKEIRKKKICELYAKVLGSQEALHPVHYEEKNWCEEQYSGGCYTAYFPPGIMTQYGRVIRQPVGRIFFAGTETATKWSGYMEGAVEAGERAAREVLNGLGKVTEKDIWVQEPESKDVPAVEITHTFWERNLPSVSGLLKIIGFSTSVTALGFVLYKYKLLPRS
The experiment in a line: Inhibition of MAOA. A digest of the protocol: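 Off-target panel of more than 160 receptors, ion channels, transporters and kinases, which included MAO.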

Data set [18] concerns Rattus norvegicus. Put plainly: Antiinflammatory activity in rat assessed as inhibition of complete Freund's adjuvant-induced hind paw edema at 3 mg/kg, po administered 1 day after complete Freund's adjuvant challenge QD for 3 consecutive days measured at 2 hrs post dose on day 1. It is filed as functional. Summed up:
(§5)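 CFA 200 µL injected intraplantar into the left hind paw. From the next day, 1, 3 or 10 mg/kg po once daily for 3 days as a suspension in 0.5% methocel.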

Data set [19] concerns Rattus norvegicus. The experiment in a line: Antiinflammatory activity in rat assessed as inhibition of complete Freund's adjuvant-induced hind paw edema at 10 mg/kg, po administered 1 day after complete Freund's adjuvant challenge QD for 3 consecutive days measured at 2 hrs post dose on day 1. It is filed as functional. A digest of the protocol: as §5
A short description of data set [20]: Plasma concentration in rat complete Freund's adjuvant-induced inflammation model at 3 mg/kg, po QD for 3 consecutive days measured at 2 hrs post dose on day 2. The class given is ADME, organism-based. Also on record: dose 3 mg/kg, route oral. Summed up: as §2
The nature of data set [21]: Plasma concentration in rat complete Freund's adjuvant-induced inflammation model at 10 mg/kg, po at 2 hrs on second day. The class given is ADME, organism-based. Also on record: dose 10 mg/kg, route oral. Summed up:
as §2

Data set [22] addresses T1, Transient receptor potential cation channel subfamily V member 1. The experiment in a line: Antagonist activity at Sprague-Dawley rat dorsal root ganglion TRPV1 assessed as inhibition of pH-induced receptor activation. It is filed as functional, tissue-based. A digest of the protocol: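 Rat TRPV1 activated by low pH (5.0–5.5); inhibition measured and IC50 given as the mean of ≥3 experiments.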

A further data set deals with Liver microsomes. Put plainly: Metabolic stability in human liver microsomes assessed per mg of protein after 1 hr.

SMILES strings stand for the structures.

Sequence of Transient receptor potential cation channel subfamily V member 1 (Homo sapiens, UniProt Q8NER1) (Q8NER1 whole entry): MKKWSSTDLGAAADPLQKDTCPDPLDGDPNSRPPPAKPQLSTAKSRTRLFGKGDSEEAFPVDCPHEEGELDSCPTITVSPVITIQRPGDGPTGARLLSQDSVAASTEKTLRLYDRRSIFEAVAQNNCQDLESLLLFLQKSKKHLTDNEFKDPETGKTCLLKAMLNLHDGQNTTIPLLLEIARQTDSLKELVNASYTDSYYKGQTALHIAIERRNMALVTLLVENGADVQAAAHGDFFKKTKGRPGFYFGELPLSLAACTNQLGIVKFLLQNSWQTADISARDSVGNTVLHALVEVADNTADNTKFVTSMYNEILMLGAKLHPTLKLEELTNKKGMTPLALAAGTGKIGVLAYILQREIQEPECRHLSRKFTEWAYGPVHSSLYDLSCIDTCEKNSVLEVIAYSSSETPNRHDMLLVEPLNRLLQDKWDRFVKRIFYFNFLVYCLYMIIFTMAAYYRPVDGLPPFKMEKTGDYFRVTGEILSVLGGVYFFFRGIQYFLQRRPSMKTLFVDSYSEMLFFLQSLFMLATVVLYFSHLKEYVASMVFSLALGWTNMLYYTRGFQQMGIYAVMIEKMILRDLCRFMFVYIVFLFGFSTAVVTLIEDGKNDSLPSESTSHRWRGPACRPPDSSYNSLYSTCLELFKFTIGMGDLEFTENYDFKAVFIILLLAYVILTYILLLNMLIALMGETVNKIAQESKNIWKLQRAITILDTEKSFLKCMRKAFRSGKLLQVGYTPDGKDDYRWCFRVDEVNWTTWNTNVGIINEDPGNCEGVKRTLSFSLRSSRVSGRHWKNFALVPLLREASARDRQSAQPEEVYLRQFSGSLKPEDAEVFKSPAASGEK

Consider `NC(=O)c1cnc(-c2cnc3c(Nc4ccc(C(F)(F)F)cn4)ccnc3n2)c(C(F)(F)F)c1`, for which the IC50 was 0.8 nM in data set [1], 1.3 nM in data set [4], 2400 nM in [17] and 1.3 nM in [22]. Besides, the figures for the AUC(0-t) at 24 h in [2], in data set [9] and in data set [12] were 4.9 µM·h, 1.4 µM·h and 68 µM·h, respectively. Moreover, the concentration at 2 h in data set [3] was 270 nM; in data set [20], 1100 nM; in data set [21], 3120 nM. The remaining at 10 min in [5] was 100%. In the data set on Rattus norvegicus [6], this compound returned a concentration of 1090 nM. Besides, the half-life in [7] was 2.3 h; in data set [13] it was 4.4 h. In addition, the bioavailability in data set [8] amounted to 103%; in data set [16], 38%. In addition, the clearance in data set [10] came to 7.4 mL/min/kg; in [14], 2.8 mL/min/kg. This compound had a Cmax in data set [11] of 5200 nM. The same compound displayed a Vd in data set [15] of 1 L/kg. In addition, the inhibition in vivo at 3 mg/kg with Rattus norvegicus [18] stood at 65%. Further, in the data set with Rattus norvegicus [19], the inhibition in vivo at 10 mg/kg was determined as 85%. In the data set with Liver microsomes, the Stability is 8 pmol.
